# The sample as a whole holds a higher share of hits than the screen did.
# Ab BasE inh – BasE siderophore biosynthesis inhibition | inhibition, % (no concentration beside the values) | purified BasE, fluorescence polarization binding displacement | 0.1% of 84,000 active; in the data active = inhibition above about 25%, passing the limit was not always enough;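 note: 0% = negative plate control signal and 100% = positive plate control signal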
# KSHV LANA nucl – inhibitors of KSHV LANA binding to nucleosomes; 0.3% of 51,000 active; z-score (concentration not given with the values); FITC-LANA1-23 / chicken nucleosome fluorescence polarization; hits give low values; AID 720717;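 active = both repeat wells score below -2 in polarization z-score versus plate sample wells, excluding overly bright wells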
#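 test system = FITC-LANA peptide and chicken nucleosomes | amount = 240 nM purified chicken nucleosomes (480 nM peptide binding sites), final | reagent = 50 nM FITC-LANA1-23 probe | medium = TEN-BT buffer, pH 7.5 | doses = single compound addition by pin transfer, 100 nL per well | timing = 10–45 min, room temperature | detection = fluorescence polarization | repeats = duplicate plates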
# An asterisk follows results filed as active; / = no result given.
SMILES,Ab BasE inh,KSHV LANA nucl
CCCCC/C=C\C/C=C\CCCCCCCC(=O)O[C@@H](CO)COC(=O)CCCCCCCCCCCCCCCCC,-2.5,-0.105
Cc1[nH]n(-c2ccccc2)c(=O)c1C=Nc1ccc(O)cc1,52.6*,/
c1ccc(-c2nnc(OCC3CCCO3)c3ccccc23)cc1 (configuration not stated),27.5*,/
O=C(Cn1cc(/C=C2\NC(=S)N(c3ccccc3)C2=O)c2ccccc21)NCc1ccco1,13.2,-2.29*
Cc1nn(C)c2c(=O)c(=O)c2n(C)[nH]1,5.0,-3.57*
Nc1ccc(N2CCOCC2)c(N)c1,36.8*,2.52
N#CCSc1nc(N)cc(N)n1,2.3,0.021
CC1(C)CC(=O)c2cc(C#N)c(SCc3ccccc3)nc2C1,-3.7,/
Cc1cc(-n2c(C)cc(C(=O)COC(=O)C(C)Nc3ncnc4sc(C)c(C)c34)c2C)no1 (configuration not stated),0.8,/
O=C(Nc1cc(OCC(F)(F)F)cc(OCC(F)(F)C(F)F)c1)c1ccco1,0.9,-0.554
N#Cc1c(N)n(-c2cccc(N)c2)c2nc3ccccc3nc12,-0.8,/
O=S(=O)(Cc1ccccc1Cl)NC1CCCCC1,0.9,-0.187
COCCn1c(O)c(C=NCCCCCc2nc(-c3ccc(C)cc3)no2)c(=O)[nH]c1=S,1.7,/
N#Cc1ccccc1CNCc1cccs1,-0.1,-2.13*
S=c1[nH]c2cc(Cl)c3cccnc3c2o1,51.3*,2.53
O=C1CSCC(=O)N1c1ccc(Cl)cc1,1.5,-0.767
C=CCn1c(C)c(/C=C/C2=CCN(C)CC2)c2ccccc21,-20.2,-10.3
Nc1ccc(OCC2CCCO2)cc1 (configuration not stated),-2.4,0.337
O=C(NC1CC1)c1c(Cl)cccc1Cl,2.0,-0.201
Cc1nc(NC2CCN(Cc3nnnn3Cc3ccc4c(c3)OCO4)CC2)[nH]c(=O)c1C,0.7,-0.811
NS(=O)(=O)c1ccc(N2CCOCC2)c(C(=O)O)c1,1.1,/
COc1ccccc1N1CC(C(=O)N2CCN(S(=O)(=O)c3cccs3)CC2)CC1=O (configuration not stated),0.9,/
Cc1nonc1NC(=O)CSc1ccccn1,57.3*,0.419
CC1=CC(C)=N/C1=C/c1c(O)[nH]c(=O)[nH]c1=O,1.3,-7.64*
c1ccc(-c2ccc(COc3ccc(-c4nnco4)cc3)cc2)cc1,-1.2,/
SMILES,Ab BasE inh,KSHV LANA nucl
CC1(c2ccc(Cl)cc2)NC(=O)CS1 (configuration not stated),0.8,-2.4*
COc1ccc(OC)c(Nc2nc3nonc3n3nnnc23)c1,-1.7,-0.261
O=C1/C(=C/c2ccccc2)Oc2c1ccc(O)c2CN1CCCC1,0.9,2.15
CCn1c(O)c(C=Nc2ccccc2)oc1=S,1.9,/
CC1(C)NC(=O)C(C#N)=C(SCc2ccccc2)S1,37.8*,-1.16
CC1=C(C(=O)OC(C)C)C(c2ccccc2F)C(C#N)=C(N)O1 (configuration not stated),-3.0,-0.174
CCn1c(O)c(C=Nc2cccc(O)c2)sc1=S,0.3,-2.41*
CCOc1ccc(C(=O)Nc2nc3cc4c(cc3s2)OCO4)cc1,0.7,-2.24*
CC(CO)(CO)N=Cc1c(O)[nH]c(=O)[nH]c1=O,1.9,0.418
Cc1cc(N2CCCC2)ccc1/C=C/C1=CCN(C)CC1,-7.8,-4.13*
Nc1cc[n+](CC(O)CO)cc1 (configuration not stated),-90.3,-3.07*
O=C(O)COc1c(I)cc(Cl)c2cccnc12,-0.4,/
Cc1[nH]n(-c2ccccc2)c(=O)c1/C=N/O,1.7,-0.0215
CCN(CC)Cc1c(O)ccc2c1O/C(=C\c1ccccc1Cl)C2=O,1.5,-3*
O=C(Nc1ccc(C(F)(F)F)cc1)c1cnc2ccccc2n1,-0.3,0.008
Cc1ccc(C)n1-c1ccc(C(=O)O)cc1O,46.7*,-0.176
O=c1c2ccccc2ncn1CCOc1ccc(Br)cc1,0.6,/
COc1ccccc1C(=O)NC(C)(C)CO,/,0.254
O=C1CCN(S(=O)(=O)c2ccc(Cl)c(Cl)c2)CC1,-0.6,/
CCNCc1cccs1,-1.6,/
NC(=O)c1ccsc1NC(=O)COC(=O)c1ccccc1,39.7*,/
CCOC(=O)C1=C(N)Oc2cc(C)oc(=O)c2C1c1ccccc1F (configuration not stated),27.7*,-0.569
O=c1c(Cl)c(Nc2ccc3c(c2)OCO3)cnn1C12CC3CC(CC(C3)C1)C2,2.5,0.13
N#CC1=C(N)C(C#N)(C#N)C(c2ccco2)C2CN(Cc3ccccc3)CC=C12 (configuration not stated),27.9,-5.42*
COc1ccc(OCCn2cnc3ccccc32)cc1,25.9*,-0.196
SMILES,Ab BasE inh,KSHV LANA nucl
CCOc1ccc(NC(C)C(=O)NCc2ccc3c(c2)OCO3)cc1 (configuration not stated),-2.7,/
C/C(CCc1ccc2c(c1)OCO2)=N\NC=O,2.0,/
NC(=O)c1ccsc1NC(=O)CSc1ccccc1,-1.5,0.266
CCCCC/C=C\C/C=C\C/C=C\C/C=C\CCCC(=O)OC(CO)CO,-1.4,-2.11*
COC(=O)C1=CNC=C(C(=O)OC)C1c1ccccc1C,28.5*,-0.573
CCOC(=O)c1c(C2CC2)csc1NC(=O)COn1nnc2ccccc21,-0.1,/
Brc1ccc(OCCn2cnc3ccccc32)cc1,38.5*,0.37
CCc1nn(C)c2c(=O)c(=O)c2n(C)[nH]1,12.5,/
O=C(c1ccc2c(c1)OCO2)N1CCN(C2c3ccccc3-c3ccccc32)CC1,3.0,-2.33*
C1Cc2nn3c(c2C1)n1nc2c(c1n1nc4c(c31)CCC4)CCC2,-0.3,0.0575
COc1cccc(C(=O)Nc2nc3cc4c(cc3s2)OCO4)c1,0.7,-1.04
COC(=O)C1=CNC=C(C(=O)OC)C1c1ccc(Cl)cc1,0.6,0.369
CC(C)n1ncc2c(C(=O)OCc3ccc(C#N)cc3)cc(-c3ccccc3)nc21,-1.6,/
CC1CN(CC(=O)N2CCNC2=O)CC(C)O1 (configuration not stated),-1.0,/
O=C(Nc1ccc2c(c1)oc1ccccc12)C1CCCO1 (configuration not stated),0.0,-0.432
O=C(CSc1ccccn1)Nc1ncccn1,6.4,-0.758
O=C(O)CC1S/C(=N/N=C/c2ccccc2)NC1=O (configuration not stated),-0.2,0.673
O=S1(=O)CC/C(=N/NS(=O)(=O)c2ccc(Br)cc2)c2ccccc21,1.4,/
Cc1cc(C(=O)O)ccc1-n1c(C)ccc1C,3.4,0.204
O=c1[nH]c2c(s1)C1c3ccccc3OC3CCCC(S2)C31 (configuration not stated),7.8,-9.75*
O=C(CN1CCN(C2c3ccccc3-c3ccccc32)CC1)c1ccc2c(c1)OCO2,0.8,0.0085
O=C(Cn1cc(/C=N/NC(=S)Nc2ccccc2)c2ccccc21)NCc1ccco1,0.2,-0.956
O=C(O)c1cc(-c2ccccc2)nc2c1cnn2Cc1ccncc1,99.1*,/
O=C1N/C(=N/N=C\c2[nH]ncc2Br)SC1c1ccccc1 (configuration not stated),26.8*,0.817
O=C1Oc2ccccc2C2c3sc(=O)[nH]c3SC(c3ccccc3)C12 (configuration not stated),0.1,-0.435
CCCOc1ccc(Cn2cnc3ccccc32)cc1,19.1,0.176
O=C(Nc1ccc2c(c1)CCC2)C1CCCO1 (configuration not stated),1.2,-2.09*
CCOc1ccc(N(CC)S(=O)(=O)N2CCCC(C(=O)O)C2)cc1 (configuration not stated),-1.2,-1.3

# Compound activity: PubChem BioAssay, ICCB-Longwood Screening Facility, Harvard Medical School
